Variants at the floor of the assay were thinned out.
B1: tRNA (parent)
chain: GUUCCGUUGGCGUAAUGGUAACGCGUCUCCCUCCUAAGGAGAAGACUGCGGGUUCGAGUCCCGUACGGAACG

Variants of: B1
Assay: yeast fitness relative to wild type (ratio to wild type); higher = fitter; tRNA-Arg(CCU), competitive growth, 37 C, YPD
Outline: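 A pool of Saccharomyces cerevisiae strains, each with a tRNA-Arg(CCU) gene variant at the native genomic locus, was competed in YPD at 37°C for 24 hours across six parallel replicates. The variants had been chemically synthesised at a 3% per-site mutation rate over 69 sites, and gene amplicons before and after competition were read by 100-nucleotide paired-end sequencing. Darwinian fitness relative to wild type rested on changes in genotype frequencies. Genotypes required ≥ 100 starting reads, and estimates < 0.5 were set to 0.5.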

Going from GUUCCGUUGGCGUAAUGGUAACGCGUCACCCUCCUAAGGAGAAGACUGCUGGUUCGAGUCCCGUACGGAACG [U28A G50U] to GUUCCGUUGGCGUAAUGGUAACGCGUCACCCUCCUAAGGAGAAGACUGCGGGUUCGAGUCCCAUACGGAACG [U28A G63A], the yeast fitness rises from 0.622 to 0.849.

Going from GUUCCGUUGGCGUAAUGGUAACGCGUCACCCCCCUAAGGAGACGACUGCGGGUUCGCGUCCCGUACGGAACG [U28A U32C A43C A57C] to GUUCCGUUGGCGUAAUGGUAACGCGUCACCCCCCUAAGCAGAAGACUGCGGGUUCGAGUCCCGUACGGAACG [U28A U32C G39C], the yeast fitness rises from ≤ 0.5 to 0.542.

Compared with GUUCCGUUGGCGUAAUGGUAACGCGUCACCCGCCUAAGGAGAAGACUGCGGGUUGGAGUCCCGUACGGAACG [U28A U32G C55G], GUUCCGUUGGCGUAAUGGUAACGCGUCACCCUCCAAAGGAGAAGACUGCGGGUUCGAGUCCCGUACGGAACG [U28A U35A] is higher in yeast fitness: 0.505 for the first, 0.584 for the second.

First: GUUCCGUUGGCGUAAUGGUAACGCGUCACCCUCCUAAGGAGAAGACUGCGGGAUCGAGUCCCGUACGGAACG [U28A U53A]
Second: GUUCCGUUGGCGUAAUGGUAACGCGUCACCCUCCUAAGGAGAAGACUGCGGGUUCGAGUCCCGCACGGAACG [U28A U64C]
The yeast fitness of the first is lower: 0.6 for the first, 0.834 for the second.

Going from GUUCCGUUGGCGUAAUGGUAACGCGUCCCCCUCCUCAGGAGAAGACAGCGGGUUCGACUCCCGUACUGAACG [U28C A36C U47A G58C G67U] to GUUCCGUUGGCGUAAUGGUAACGCGUCCCCCUCCUACGGUGAAGACUGCGGGUUCGAGUCCCGUACGGAACG [U28C A37C A40U], the yeast fitness rises from ≤ 0.5 to 0.568.

Going from GUUCCGUUGGCGUAAUGGUAACGCGUCCCCCUCCUACGGAGAAGACUGCGGGUUCGAGUCCCGUACGGCACG [U28C A37C A69C] to GUUCCGUUGGCGUAAUGGUAACGCGUCCCCCUCCUAUGGUGAAGACUGGGGGUUCGUGUCCCGUACGCAGCG [U28C A37U A40U C49G A57U G68C A70G], the yeast fitness rises from ≤ 0.5 to 0.624.

GUUCCGUUGGCGUAAUGGUAACGCGUCCCCCUCCUAAGGCGAAGACUGCGGGUUCCAGUCCCGUGCGGAACG [U28C A40C G56C A65G] and GUUCCGUUGGCGUAAUGGUAACGCGUCCCCCUCCUAAGGUGAAGACUGCGGGUUAGAGUCCCGUACGGAACG [U28C A40U C55A] cannot be ordered by yeast fitness: ≤ 0.5 for the first, ≤ 0.5 for the second.

First: GUUCCGUUGGCGUAAUGGUAACGCGUCCCCCUCCUAAGGAGCAGACUGCGGGUUCGAGUUCCGUACGGAACG [U28C A42C C60U]
Second: GUUCCGUUGGCGUAAUGGUAACGCGUCCCCCUCCUAAGGAGGAGACUGCGGGUUCGAGUCCCGUACGGAACG [U28C A42G]
The yeast fitness of the first is lower: 0.589 for the first, 0.913 for the second.

Compared with GUUCCGUUGGCGUAAUGGUAACGCGUCCCCCUCCUAAGGAGUGGACUGCGGGUUCGAGUCCCGUACGGAACG [U28C A42U A43G], GUUCCGUUGGCGUAAUGGUAACGCGUCCCCCUCCUAAGGAGUAGACUGCGGGUUCGAGUCCCGUACGGUACG [U28C A42U A69U] is higher in yeast fitness: 0.597 for the first, 0.74 for the second.

Going from GUUCCGUUGGCGUAAUGGUAACGCGUCCCCCUCCUAAGGAGAAGUCUGCGGGUUAGAGUCCCGUAAGGAACG [U28C A45U C55A C66A] to GUUCCGUUGGCGUAAUGGUAACGCGUCCCCCUCCUAAGGAGAAGACUGCGGGUUCGCGUCCCGUACGGAACG [U28C A57C], the yeast fitness rises from ≤ 0.5 to 0.586.

Compared with GUUCCGUUGGCGUAAUGGUAACGCGUCCCCCUCCUAAGGAGAAGACUGCGGGUUCGAGUCCCGUUCGGAACG [U28C A65U], GUUCCGUUGGCGUAAUGGUAACGCGUCCCCCUCCUAAGGAGAAGACUGCGGGUUCGAGUCCCGUACGGCACG [U28C A69C] is higher in yeast fitness: 0.855 for the first, 0.94 for the second.

Going from GUUCCGUUGGCGUAAUGGUAACGCGUCCCCCUCCUAAGGAGAAGACUGCGGGUUCGAGUCCCGUACGGAUCG [U28C A70U] to GUUCCGUUGGCGUAAUGGUAACGCGUCCACCUCCUAAGGAGAAGACUGCGGGUUCGAGUCCCGUACGGUACG [U28C C29A A69U], the yeast fitness falls from 0.87 to 0.559.

First: GUUCCGUUGGCGUAAUGGUAACGCGUCCCACUCCUAAGAAGAAGACUGCGGGUUCGAGUCCCGUAUGGAACG [U28C C30A G39A C66U]
Second: GUUCCGUUGGCGUAAUGGUAACGCGUCCCUCUCCUAAGGAGAAGACUGCGGGUUCGAGUCCCGUACGGUACG [U28C C30U A69U]
The yeast fitness of the first is lower: 0.594 for the first, 0.598 for the second.

GUUCCGUUGGCGUAAUGGUAACGCGUCCCCAUCGUAAGGAGAAGUCUGCGGGUUCGAGUCCCGUACGGAACG [U28C C31A C34G A45U] and GUUCCGUUGGCGUAAUGGUAACGCGUCCCCUUCCUAAGGAGAAGACUGCCGGUUUGAGUGCCAUAUGGAACG [U28C C31U G50C C55U C60G G63A C66U] cannot be ordered by yeast fitness: ≤ 0.5 for the first, ≤ 0.5 for the second.

Compared with GUUCCGUUGGCGUAAUGGUAACGCGUCCCCCUGCUAAAGAGAAGACUGCGGGUUCGAGUCCCGUACGGAACG [U28C C33G G38A], GUUCCGUUGGCGUAAUGGUAACGCGUCCCCCUCUUAAGGAGAAGACUGCGGGUUCGAGUCCCGUACGGAACG [U28C C34U] is higher in yeast fitness: ≤ 0.5 for the first, 0.71 for the second.

Compared with GUUCCGUUGGCGUAAUGGUAACGCGUCCCCCUCCUAAGGAGAAGACUGGGGGUUCGAGUCCCGUACGGAACG [U28C C49G], GUUCCGUUGGCGUAAUGGUAACGCGUCCCCCUCCUAAGGAGAAGACUGCGGGUUCGAGUCCGGUAGGGAACG [U28C C62G C66G] is lower in yeast fitness: 0.909 for the first, ≤ 0.5 for the second.

Compared with GUUCCGUUGGCGUAAUGGUAACGCGUCCCCCUCCUAACGAGAAGACUGCGGGUUCGAGUCCCGUACGGAACG [U28C G38C], GUUCCGUUGGCGUAAUGGUAACGCGUCCCCCUCCUAACGAGAAGUCUGCGGGUUCGAGUCCCGUACGACACG [U28C G38C A45U G68A A69C] is lower in yeast fitness: 0.579 for the first, ≤ 0.5 for the second.

Compared with GUUCCGUUGGCGUAAUGGUAACGCGUCCCCCUCCUAAGAUGGAGACUGCGGGUUCGAGUCCCGUACGGAACG [U28C G39A A40U A42G], GUUCCGUUGGCGUAAUGGUAACGCGUCCCCCUCCUAAGCAGAACACUGCGGGUUCGAGUCCCGUACGGAACG [U28C G39C G44C] is higher in yeast fitness: ≤ 0.5 for the first, 0.529 for the second.

GUUCCGUUGGCGUAAUGGUAACGCGUCCCCCUCCUAAGCAGAACAUUGCGGGUUCGAGUCCCGUACGGAACG [U28C G39C G44C C46U] and GUUCCGUUGGCGUAAUGGUAACGCGUCCCCCUCCUAAGGACAAGACUGAGGGUUCGAGUCCCGUACGGAACG [U28C G41C C49A] cannot be ordered by yeast fitness: ≤ 0.5 for the first, ≤ 0.5 for the second.

Source: the RNAGym collection of RNA variant scans (doi:10.1126/science.aae0568)
